4 compounds from ChEMBL document CHEMBL4014329, “Selective Inhibition of Escherichia coli RNA and DNA Topoisomerase I by Hoechst 33258 Derived Mono- and Bisbenzimidazoles” (J Med Chem, 2017) can be followed below.

Values after ≈ are worked out from the molar mass of the structure shown. Active and inactive are the calls of the source. The rule behind the calls is not given here.

For data set [1], the system named is Staphylococcus aureus. The experiment in a line: Antibacterial activity against methicillin-resistant Staphylococcus aureus A960649 after 24 hrs by microbroth dilution method. Format: functional. The following applies: A960649, 24 h. A digest of the protocol:
(§1)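 Mueller-Hinton broth cultures grown at 37 °C with shaking to log phase, pelleted, resuspended in 0.85% saline to OD625 0.1. Broth microdilution per CLSI guidelines, final inoculum 5 × 10^5 CFU/mL, in triplicate, 24 h at 37 °C. Growth read as OD625. MIC is the lowest concentration giving complete growth inhibition versus untreated controls.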
(In general: In broth dilution the organism is exposed to a series of concentrations in liquid medium.)

For the next data set, the system named is Klebsiella pneumoniae. Nature of the data set: Antibacterial activity against Klebsiella pneumoniae NR15410 after 24 hrs by microbroth dilution method. Format: functional. The settings on record: NR15410, 24 h. A digest of the protocol:
(§2)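 Microbroth dilution per CLSI guidelines. Organisms grown in Mueller−Hinton broth at 37 °C with shaking to log phase, pelleted, resuspended in 0.85% saline to OD625 0.1. Final inoculum 5 × 10^5 CFU/mL; triplicate; 24 h at 37 °C. OD625 read; MIC = lowest concentration completely inhibiting growth versus untreated controls.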

Data set [2] deals with Escherichia coli. Nature of the data set: Inhibition of Escherichia coli DNA gyrase using relaxed plasmid pBAD-GFPuv as substrate after 30 mins by agarose gel electrophoresis.
Another data set has as its system Pseudomonas aeruginosa. The experiment in a line: Antibacterial activity against Pseudomonas aeruginosa ATCC 27853 after 24 hrs by microbroth dilution method. Format: functional. The following applies: ATCC 27853, 24 h. A digest of the protocol: as §2
The test system of another data set is Enterococcus faecium. The experiment in a line: Antibacterial activity against Enterococcus faecium BM4105RF after 24 hrs by microbroth dilution method. It counts as functional. A digest of the protocol:
as §1

In data set [3] the test system is Staphylococcus epidermidis. Nature of the data set: Antibacterial activity against Staphylococcus epidermidis ATCC 12384 after 24 hrs by microbroth dilution method. The settings on record: ATCC 12384, 24 h. It counts as functional. An outline of the steps: as §2
For a further data set, the system named is Citrobacter freundii. Nature of the data set: Antibacterial activity against Citrobacter freundii 4747CFAA after 24 hrs by microbroth dilution method. Format: functional. A digest of the protocol: as §2
Data set [4] deals with Staphylococcus aureus. Nature of the data set: Antibacterial activity against methicillin-resistant Staphylococcus aureus 33591 after 24 hrs by microbroth dilution method. Format: functional. The settings on record: Staphylococcus aureus, 33591, 24 h. A digest of the protocol: as §1
Data set [5] has as its system Escherichia coli. Nature of the data set: Inhibition of Escherichia coli RNA topoisomerase 1 using circular RNA as substrate up to 50 uM after 1.5 hrs by SDS-PAGE analysis. An outline of the steps:
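10 nM E. coli topoisomerase I premixed with reaction buffer and inhibitor diluted in DMSO, then circular RNA substrate added; 1.5 h incubation. Stopped with proteinase K/SDS/EDTA buffer. Trefoil RNA knot product separated from circular substrate on 15% TBE−urea gels and detected by phosphorimaging. DMSO-only control included.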

Another data set has as its system Enterobacter cloacae. The experiment in a line: Antibacterial activity against Enterobacter cloacae ATCC 13047 after 24 hrs by microbroth dilution method. The settings on record: ATCC 13047, 24 h. It counts as functional. A digest of the protocol:
as §2

The test system of another data set is Acinetobacter baumannii. Nature of the data set: Antibacterial activity against Acinetobacter baumannii ATCC 19606 after 24 hrs by microbroth dilution method. Format: functional. The following applies: ATCC 19606 = CIP 70.34 = JCM 6841, 24 h. A digest of the protocol: as §2
Data set [6] deals with Escherichia coli. The experiment in a line: Antibacterial activity against Escherichia coli ATCC 25922 after 24 hrs by microbroth dilution method. It counts as functional. The following applies: ATCC 25922, 24 h. An outline of the steps:
as §2

Another data set concerns Shigella flexneri. The experiment in a line: Antibacterial activity against Shigella flexneri 2457NR517 after 24 hrs by microbroth dilution method. It counts as functional. The following applies: 2457NR517, 24 h. A digest of the protocol: as §1
The next data set deals with DU-145. Nature of the data set: Cytotoxicity against human DU145 cells after 48 hrs by SRB assay. It counts as cell-based. The following applies: for IC50: Homo sapiens, DU-145, 48 h. An outline of the steps:
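Cells cultured per ATCC protocols, seeded and grown 24 h (37 °C, 5% CO2), then treated in triplicate at final 20, 10, 5, 2.5, 1.25, 0.625 and 0.0625 μM for 48 h. Fixed with cold TCA (16% final, 4 °C, 1 h), stained with SRB in 1% acetic acid, dye solubilized in 10 mM Tris base, A560 read. IC50 derived; study in duplicate.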
For orientation: The SRB assay estimates cell density from bound dye.

The next data set relates to Enterococcus faecalis. Nature of the data set: Antibacterial activity against Enterococcus faecalis ATCC 29212 after 24 hrs by microbroth dilution method. Format: functional. The following applies: ATCC 29212, 24 h. A digest of the protocol: as §2
Data set [7] has as its system Staphylococcus aureus. The experiment in a line: Antibacterial activity against Staphylococcus aureus ATCC 29213 after 24 hrs by microbroth dilution method. It counts as functional. The settings on record: ATCC 29213, 24 h. A digest of the protocol: as §2
The subject of data set [8] is Escherichia coli. The experiment in a line: Antibacterial activity against Escherichia coli K-12 after 24 hrs by microbroth dilution method. It counts as functional. The settings on record: K-12, 24 h. A digest of the protocol: as §2
The subject of data set [9] is Staphylococcus aureus. The experiment in a line: Antibacterial activity against Staphylococcus aureus ATCC 33591 after 24 hrs by microbroth dilution method. Format: functional. The following applies: ATCC 33591, 24 h. An outline of the steps:
as §2

Data set [10] in a line: Binding affinity to dA60.dT60 B-DNA duplex (unknown origin) assessed as induction of biphasic transition at <5 uM by UV-vis spectrophotometric analysis.
Data set [11] is described as follows: Binding affinity to dA60.dT60 B-DNA duplex (unknown origin) assessed as change in melting temperature at 10 uM by UV-vis spectrophotometric analysis. A digest of the protocol: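 UV melting of dA60·dT60 at 1 μM/duplex with compound at 10 μM. Buffer 10 mM sodium cacodylate, 0.1 mM EDTA, 100 mM NaCl, pH 7.0; duplex pre-annealed from 95 °C. Compound stocks in DMSO diluted into buffer. Heating at 0.2 °C/min, monitored at 260 nm, points every 1.0 °C; Tm taken from derivatives.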

For another data set, the target named is T1, DNA topoisomerase 1 (Homo sapiens, UniProt P11387).
T1 sequence (P11387 whole entry): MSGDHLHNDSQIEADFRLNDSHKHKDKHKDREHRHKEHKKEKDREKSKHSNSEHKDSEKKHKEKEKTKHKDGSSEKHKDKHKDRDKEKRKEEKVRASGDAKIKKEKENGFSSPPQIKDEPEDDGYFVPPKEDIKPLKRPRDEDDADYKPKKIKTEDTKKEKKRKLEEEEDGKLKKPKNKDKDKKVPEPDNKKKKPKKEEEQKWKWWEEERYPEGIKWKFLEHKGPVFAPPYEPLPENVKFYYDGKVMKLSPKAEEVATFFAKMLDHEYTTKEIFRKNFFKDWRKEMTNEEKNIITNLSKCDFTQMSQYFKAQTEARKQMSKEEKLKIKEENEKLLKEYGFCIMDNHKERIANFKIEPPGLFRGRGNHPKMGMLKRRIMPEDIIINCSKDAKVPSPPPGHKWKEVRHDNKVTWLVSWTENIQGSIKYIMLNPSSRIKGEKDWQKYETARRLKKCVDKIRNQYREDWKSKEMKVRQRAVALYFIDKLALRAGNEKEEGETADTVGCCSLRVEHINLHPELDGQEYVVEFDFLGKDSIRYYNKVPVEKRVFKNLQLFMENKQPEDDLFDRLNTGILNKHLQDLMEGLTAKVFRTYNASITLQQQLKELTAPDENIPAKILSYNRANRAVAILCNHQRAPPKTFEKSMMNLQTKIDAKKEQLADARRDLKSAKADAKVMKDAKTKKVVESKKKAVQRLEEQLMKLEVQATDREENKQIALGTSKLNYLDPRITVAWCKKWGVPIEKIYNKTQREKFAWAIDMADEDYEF
Nature of the data set: Inhibition of human DNA topoisomerase 1 using plasmid pBAD-GFPuv as substrate after 30 mins by agarose gel electrophoresis.

A short description of data set [12]: Inhibition of Escherichia coli DNA topoisomerase 1 using plasmid pBAD-GFPuv as substrate after 15 mins by agarose gel electrophoresis. An outline of the steps: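 E. coli topoisomerase I at 6 nM relaxing 150 ng supercoiled pBAD-GFPuv. 15 min at 37 °C, phenol-stopped, 1% agarose gel, ethidium stain. IC50 is the concentration leaving 50% DNA supercoiled; three independent determinations.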

Usually MIC stands for the lowest concentration found to suppress growth. Take `C#CCCCCOc1ccc(-c2nc3ccc(-c4nc5ccc(N6CCN(C)CC6)cc5[nH]4)cc3[nH]2)cc1`: the MIC is 4 µg/mL (≈ 7.93 µM) against Staphylococcus aureus [1]; over 32 µg/mL against Klebsiella pneumoniae; 16 µg/mL (≈ 31.7 µM) in the data set on Pseudomonas aeruginosa; 1 to 2 µg/mL (≈ 1.98 to 3.96 µM) with Enterococcus faecium; 1 to 2 µg/mL (≈ 1.98 to 3.96 µM) in [3]; over 32 µg/mL in the data set with Citrobacter freundii. For the same compound, the minimal inhibitory concentration (MIC) with Staphylococcus aureus [4] is 4 µg/mL (≈ 7.93 µM); against Enterobacter cloacae it was over 32 µg/mL; with Acinetobacter baumannii, 16 µg/mL (≈ 31.7 µM); against Escherichia coli [6], 8 to 16 µg/mL (≈ 15.9 to 31.7 µM); against Shigella flexneri, 8 µg/mL (≈ 15.9 µM). Also, the inhibition entry with Escherichia coli [2] and with Escherichia coli [5] was “inactive” throughout. In addition, in the data set on DU-145 (human, du-145, 48 h), the Activity result is recorded as “Toxic”.

The IC50 is the point on the concentration scale where inhibition reaches its midpoint. A high value points to lower potency. For `CN1CCN(c2ccc3nc(-c4ccc5nc(-c6ccc(O)cc6)[nH]c5c4)[nH]c3c2)CC1.Cl.Cl.Cl`, the MIC with Enterococcus faecalis is 16 to 32 µg/mL; in the data set on Pseudomonas aeruginosa it was 8 µg/mL; in the data set with Staphylococcus aureus [7], over 32 µg/mL; in the data set with Escherichia coli [8], 8 µg/mL; in the data set with Escherichia coli [6] it was 8 to 16 µg/mL; in the data set with Staphylococcus aureus [9], 16 to 32 µg/mL. In the data set with DU-145, this compound gave a concentration for half-maximal inhibition (IC50) of over 10 µM.

For orientation: ΔTm means the change in melting temperature against a reference sample. For `CN1CCN(c2ccc3nc(-c4ccc(OCc5cn(CCCCN=[N+]=[N-])nn5)cc4)[nH]c3c2)CC1`, the MIC was over 32 µg/mL with Staphylococcus aureus [1]; 16 to 32 µg/mL (≈ 32.9 to 65.8 µM) in the data set with Enterococcus faecalis; over 32 µg/mL against Klebsiella pneumoniae; 16 µg/mL (≈ 32.9 µM) in the data set with Pseudomonas aeruginosa; 16 to 32 µg/mL (≈ 32.9 to 65.8 µM) in the data set with Staphylococcus aureus [7]; 16 µg/mL (≈ 32.9 µM) in the data set with Escherichia coli [8]. In addition, the minimum inhibitory concentration (MIC) (in the data set with Enterococcus faecium; in data set [3]; in the data set with Citrobacter freundii; in the data set on Staphylococcus aureus [4]; against Enterobacter cloacae; in the data set on Acinetobacter baumannii) was over 32 µg/mL throughout. Further, the MIC is 16 µg/mL (≈ 32.9 µM) with Escherichia coli [6], over 32 µg/mL with Shigella flexneri and 16 µg/mL (≈ 32.9 µM) against Staphylococcus aureus [9]. The result in [10] was Active. Further, the inhibition result in the data set with Escherichia coli [5] is “inactive”. In addition, in [11], the ΔTm is 0.5 °C. In addition, the IC50 on DNA topoisomerase 1 is over 50 µM; in data set [12] it was 21.5 µM.

Turning to `C#CCOCCOCCOCCOCCOCCOCCOc1ccc(-c2nc3ccc(-c4nc5ccc(N6CCN(C)CC6)cc5[nH]4)cc3[nH]2)cc1`, the MIC in the data set on Staphylococcus aureus [1] was over 32 µg/mL; against Enterococcus faecalis, 16 to 32 µg/mL (≈ 22 to 44 µM); against Klebsiella pneumoniae, over 32 µg/mL; in the data set on Pseudomonas aeruginosa, 16 to 32 µg/mL (≈ 22 to 44 µM); against Staphylococcus aureus [7] it was 16 to 32 µg/mL (≈ 22 to 44 µM); in the data set with Escherichia coli [8], 2 to 4 µg/mL (≈ 2.75 to 5.5 µM). Besides, the MIC against Enterococcus faecium is at least 32 µg/mL; in data set [3] it was 16 to 32 µg/mL (≈ 22 to 44 µM); with Citrobacter freundii, over 32 µg/mL; with Staphylococcus aureus [4] it was over 32 µg/mL; against Enterobacter cloacae, over 32 µg/mL; with Acinetobacter baumannii it was over 32 µg/mL. Besides, the minimum inhibitory concentration (MIC) with Escherichia coli [6] is 16 to 32 µg/mL (≈ 22 to 44 µM); in the data set with Shigella flexneri, at least 32 µg/mL; in the data set with Staphylococcus aureus [9], 16 to 32 µg/mL (≈ 22 to 44 µM). Further, the result in [10] was Active. Moreover, the inhibition entry with Escherichia coli [5] is “inactive”. In addition, the shift in melting temperature (ΔTm) in data set [11] came out at 13.1 °C. Further, the IC50 in [12] was over 50 µM; with DU-145 it was over 10 µM.
